Screening data: PubChem BioAssay, several laboratories
Sampled rows, rich in hits. Any-hit rate of the full collection: about 2.7%.
BB579 growth dn: yeast BB579 growth reduction in restrictive medium; S. cerevisiae BB579 growth, OD615, 48 h; inhibition, % at 10 µM; hit rate 0.51% among 140,000;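 active means inhibition above a set limit, 3 SD over the mean compound inhibition, cut at about 44% in these data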
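System: Saccharomyces cerevisiae DeaD strain BB579, replicative lifespan model yeast | Buffer or medium: Restrictive glucose-based CSMM-D medium | Times: 4 h preincubation and 48 h exposure at 30 °C | Detection: OD615 turbidity measurement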
RAM network inh: yeast RAM network inhibition. S. cerevisiae dse1pr::URA3 reporter, 5-FOA growth OD615, 2 d; analog-sensitive cbk1-as2 kinase mutant strain. inhibition, % at 50 µM. hit rate 1.8% among 190,000. AID 868;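 active means inhibition above a set limit, 3 SD over mean compound inhibition, cut at about 8.4% in these data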;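 further: inhibition rescues growth on 5-FOA so higher OD means more RAM inhibition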
Yeast lifespan up: extends the lifespan of yeast. S. cerevisiae growth with nicotinamide, OD615; deaD strain in restrictive glucose medium. AID 775. inhibition of the nicotinamide effect, % at 10 µM. hit rate 0.68% among 130,000;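 active means inhibition above a set limit, placed 3 SD over the median of all compounds, cut at about 26% in these data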
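assay system = DeaD-strain S. cerevisiae | measured by = absorbance at 615 nm | probe or stimulus = nicotinamide 1.5 mM | buffer or medium = CSMM-D glucose medium, restrictive | times = 48 h at 30 °C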
sdo1 growth: compounds rescuing growth of sdo1-depleted yeast, bone marrow failure model; hit rate 0.21% among 140,000; z-score at 10 µM; S. cerevisiae sdo1-depleted JHY4D growth rescue, OD600 30 h; stronger effect = higher value; pdr5 snq2 efflux-pump mutant strain; AID 817;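 active means z-score above 3 at both the 24 hr and the 30 hr optical density reads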
Each line names hits and unclear results; the compound was inactive in the other large screens.

Clc1cccc(CN2CCN(Cc3nc(CCc4ccccc4)no3)CC2)c1	none (no result: BB579 growth dn, Yeast lifespan up, sdo1 growth)
Cc1ccc(-c2nnc(SCC(=O)NNC(=O)COc3cccc4ccccc34)n2C)cc1	none
COc1ccc(CC(=O)NNS(=O)(=O)c2ccc(F)cc2)cc1OC	none (no result: BB579 growth dn, Yeast lifespan up, sdo1 growth)
CCOc1cc(C=O)ccc1OS(=O)(=O)c1ccc(NC(C)=O)cc1	none
COc1cc(/C=C/C(=O)OCC(=O)NCCC2=CCCCC2)ccc1O	none (no result: BB579 growth dn, Yeast lifespan up, sdo1 growth)
COc1ccc(S(=O)(=O)Oc2ccc3c(c2)O/C(=C\c2cccnc2)C3=O)cc1	none
O=C(O)CCCN1C(=O)C2C3CC(C2C1=O)C1C(c2ccccc2)c2sc(=O)n(-c4ccccc4)c2SC31 (stereo not given)	none (no result: BB579 growth dn, Yeast lifespan up, sdo1 growth)
C=CCn1c(SCC(=O)Nc2sccc2C(N)=O)nc2ccc(Cl)cc2c1=O	none
CC1=CC2=NC(=O)/C(=C\c3cccn3CCOc3cc(C)cc(C)c3)C(=N)N2O1	none
O=C1c2ccc3c4c(ccc(c24)C(=O)N1NC(=O)C(F)(F)F)CC3	BB579 growth dn 54
Cc1cccc(N2CCN(C(=O)C3(S(=O)(=O)c4ccc(Cl)cc4)CC3)CC2)c1C	RAM network inh 8.6 (no result: BB579 growth dn, Yeast lifespan up, sdo1 growth)
O=C(CSc1nnc(-c2cccs2)o1)Nc1cccc(S(=O)(=O)N2CCCCC2)c1	none
C=C1C(=O)C=C2CN(C(=O)c3ccccc3)[C@@](Cc3ccc(F)cc3)(C(=O)OC)[C@@H]12	Yeast lifespan up 43
COc1ccc(-c2noc(=O)n2CC(=O)N2CCC(Cc3ccccc3)CC2)cc1	none (no result: BB579 growth dn, Yeast lifespan up, sdo1 growth)
CCOC(=O)c1cc(-c2ccccc2)sc1NC(=O)C(C)Sc1nnc(C)s1 (stereo not given)	RAM network inh 11
Cc1ccc(N/N=C/c2cccnc2)cc1	BB579 growth dn 92
N#CCc1nn(-c2ccc(F)cc2)c(N)c1C#N	none (no result: BB579 growth dn, Yeast lifespan up, sdo1 growth)
COc1ccc(OCCC(=O)NCCN2CCOCC2)cc1	none (no result: BB579 growth dn, Yeast lifespan up, sdo1 growth)
CN(C)S(=O)(=O)c1ccc(N2CCCC2)c(C(=O)Nc2nc(-c3cc(F)ccc3F)cs2)c1	RAM network inh 9.2
Cc1cc(=O)oc2cc(OCc3ccc(C(=O)OCC(=O)Nc4ccc(N(C)C)cc4)cc3)ccc12	none (no result: BB579 growth dn, Yeast lifespan up, sdo1 growth)
COc1ccc(-n2cc(CNC3CCC(O)CC3)c(-c3cccc(F)c3)n2)cc1 (stereo not given)	none (no result: BB579 growth dn, Yeast lifespan up, sdo1 growth)
Cc1cc2nc(CSc3ccc(Cl)cc3)cc(=O)n2[nH]1	none (no result: BB579 growth dn, Yeast lifespan up, sdo1 growth)
CC(=O)c1c(C)[nH]c(C(=O)OCC(=O)Nc2ccc(Cl)cc2[N+](=O)[O-])c1C	none
COc1ccc(/C=C2\SC(=S)N(NC(=O)c3ccncc3)C2=O)cc1OC	none (no result: BB579 growth dn, Yeast lifespan up, sdo1 growth)
CCc1cc[n+](-c2nc([O-])sc2C=O)cc1	none
COc1ccc(C(C)C)cc1S(=O)(=O)N1CCN(c2ccccc2)CC1	RAM network inh 11 (no result: BB579 growth dn, Yeast lifespan up, sdo1 growth)
COc1ccc(/C=N/NC(=O)c2csc(-n3nc(C)cc3C(F)(F)F)n2)cc1	Yeast lifespan up 142
Clc1ccc(OCc2nnc(SCc3nnc(-c4ccccc4)o3)o2)c(Cl)c1	RAM network inh 9.6
CCC1CC(C)(C(=O)Nc2ccc(S(N)(=O)=O)cc2)OC1=O (stereo not given)	Yeast lifespan up 49
CC(C)c1ccc(NC(=S)NCCc2c[nH]c3ccccc23)cc1	BB579 growth dn 55
COc1ccc(NC(=O)c2ccc(NCC3CCCO3)c([N+](=O)[O-])c2)cc1 (stereo not given)	none (no result: BB579 growth dn, Yeast lifespan up, sdo1 growth)
O=C(/C=C\c1ccc(-c2ccccc2)o1)c1ccccc1	RAM network inh 9.6
CCOc1ccc2nc(SCC(=O)c3ccc(Cl)s3)sc2c1	RAM network inh 9.8
O=C(COC(=O)c1ccc(S(=O)(=O)N2CCOCC2)cc1)NCc1cccs1	none (no result: BB579 growth dn, Yeast lifespan up, sdo1 growth)
O=Cc1cc2ccccc2nc1SCc1ccc(Cl)cc1	Yeast lifespan up 34.1
CCOC(=O)c1c(-c2ccc(C)o2)csc1NC(=O)CN1CCN(CC)CC1	none
Nc1c(S(=O)(=O)c2ccccc2)c2nc3ccccc3nc2n1C1CC1	none (no result: BB579 growth dn, Yeast lifespan up, sdo1 growth)
CC(C)(C)C(=O)O/N=C1/C(=O)N(c2ccccc2)c2ccccc21	BB579 growth dn 67.2
CN1CCN(CC(O)COc2ccc(C34CC5CC(CC(C5)C3)C4)cc2)CC1 (stereo not given)	none (no result: BB579 growth dn, Yeast lifespan up, sdo1 growth)
COc1ccc(C)cc1NC(=O)C(Sc1nnc(Nc2cc(C)ccc2OC)s1)c1ccccc1 (stereo not given)	RAM network inh 8.5
CCn1c(Sc2nc(C)nc3scc(-c4cccs4)c23)n[nH]c1=O	BB579 growth dn 99
CCOC(=O)C1(CC2CCCCO2)CCN(Cc2ccc(OC)cc2F)CC1 (stereo not given)	none (no result: BB579 growth dn, Yeast lifespan up, sdo1 growth)
O=C(COc1c(Br)cc(Br)c2cccnc12)N1CCc2ccccc2C1	BB579 growth dn 99
O=C1C(=O)N(CCN2CCOCC2)C(c2ccccn2)/C1=C(/O)c1ccccc1 (stereo not given)	Yeast lifespan up 26
Cn1c(N)c(S(=O)(=O)c2ccc(Br)cc2)c2nc3ccccc3nc21	RAM network inh 9.7
Cc1ccccc1C(=O)NNC(=S)NC(=O)COc1ccccc1	BB579 growth dn 70.3
Cc1ccccc1COC(=O)c1nn(-c2ccccc2)nc1N	RAM network inh 9.4 (no result: BB579 growth dn, Yeast lifespan up, sdo1 growth)
CC1=CC2=NC(=O)/C(=C\c3cccn3CCOc3cccc(C)c3)C(=N)N2O1	RAM network inh 9.3
COCCOC(=O)C1=C(C)NC(=O)NC1c1ccc(-c2cc(Cl)ccc2Cl)o1 (stereo not given)	none (no result: BB579 growth dn, Yeast lifespan up, sdo1 growth)
COc1ccccc1CC(=O)Nc1cc2oc3ccccc3c2cc1OC	none
Cc1cc(=O)oc2cc(OCC(=O)OCC(=O)NCCc3ccccc3)ccc12	RAM network inh 9.2 (no result: BB579 growth dn, Yeast lifespan up, sdo1 growth)
CCOC(=O)c1nn(-c2ccccc2C)c2nc(Nc3ccccc3)cc(=O)n12	RAM network inh 8.4
O=S1(=O)CC(O)C(NCCO)C1 (stereo not given)	none (no result: BB579 growth dn, Yeast lifespan up, sdo1 growth)
CCCCCOC(=O)CSc1nc2c(c(=O)[nH]c(=O)n2C)n1CCc1ccccc1	Yeast lifespan up 92
COc1ccccc1NC(=O)Cn1cnc2sc(C)c(S(=O)(=O)N3CCCCC3)c2c1=O	RAM network inh 8.9
CC(C)c1ccc(OCC(=O)NC2=NCCS2)cc1	none (no result: BB579 growth dn, Yeast lifespan up, sdo1 growth)
O=C(/C=N\O)NCCCNCc1ccccc1	Yeast lifespan up 50
CCn1c(=O)c(C(=O)Nn2c(C)nc3ccccc3c2=O)c(O)c2ccccc21	BB579 growth dn 99.3
Cc1cc(C(=O)Nc2nnc(-c3ccccc3)s2)no1	Yeast lifespan up 27.5
O=C(C(=S)N1CCOCC1)c1c[nH]c2ccccc12	none (no result: BB579 growth dn, Yeast lifespan up, sdo1 growth)
O=C(COC(=O)/C=C/c1ccc(S(=O)(=O)N2CCOCC2)cc1)NC1CCCCCCC1	none (no result: BB579 growth dn, Yeast lifespan up, sdo1 growth)
CN(C)/C=C1\C(=O)ON=C1c1ccccc1	none (no result: BB579 growth dn, Yeast lifespan up, sdo1 growth)
CCN1/C(=C(\O)c2ccccc2)C(=O)c2ccccc2S1(=O)=O	BB579 growth dn 100.0
CCCCc1ccc(/C=C2\C(=O)ON=C2c2ccccc2)s1	RAM network inh 8.8
COc1cc2nc(C3CCC3)n(NC(=O)C3CCC3)c(=O)c2cc1OC	none
COc1ccc(C(=O)NNC(=S)NC(=O)c2ccco2)cc1	Yeast lifespan up 33
O=C1c2ccccc2NC(c2cnc3ccccc3n2)N1O (stereo not given)	Yeast lifespan up 57
COc1ccc(NS(=O)(=O)c2cc(NC(=O)CNC(=O)c3ccc(C)s3)ccc2Cl)cc1	RAM network inh 10
COc1ccc(/C=C2/SC(=O)N(NS(=O)(=O)c3ccccc3)C2=S)cc1OC	Yeast lifespan up 32
